An excerpt weighted towards active compounds, which were near 1.8% of everything screened.
Bfl-1 A1 inh = inhibitors of the anti-apoptotic protein A1, read as caspase activation; MEF A1-2A-BIM cells, Caspase-Glo 3/7 luminescence, 3 h; percent of clofoctol response, vehicle zero; caspase activation, % (test concentration not listed); actives 0.066% (n = 330,000); AID 2462;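 active means over half of replicate activation scores above 10%, or exactly half above 10 with the replicate mean above 10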
LANA-H2A inh = blocks KSHV LANA binding to histone H2A/H2B. actives 0.6% (n = 320,000). AID 2629. cell-free LANA-H2A/H2B peptide, fluorescence polarization. Q9QR71. inhibition, % (test concentration not listed); in the data active means inhibition mostly above about 10%, no sharp cut-off; inactive means mostly below about 6.7%
Target sequence (Q9QR71 whole entry, looked up): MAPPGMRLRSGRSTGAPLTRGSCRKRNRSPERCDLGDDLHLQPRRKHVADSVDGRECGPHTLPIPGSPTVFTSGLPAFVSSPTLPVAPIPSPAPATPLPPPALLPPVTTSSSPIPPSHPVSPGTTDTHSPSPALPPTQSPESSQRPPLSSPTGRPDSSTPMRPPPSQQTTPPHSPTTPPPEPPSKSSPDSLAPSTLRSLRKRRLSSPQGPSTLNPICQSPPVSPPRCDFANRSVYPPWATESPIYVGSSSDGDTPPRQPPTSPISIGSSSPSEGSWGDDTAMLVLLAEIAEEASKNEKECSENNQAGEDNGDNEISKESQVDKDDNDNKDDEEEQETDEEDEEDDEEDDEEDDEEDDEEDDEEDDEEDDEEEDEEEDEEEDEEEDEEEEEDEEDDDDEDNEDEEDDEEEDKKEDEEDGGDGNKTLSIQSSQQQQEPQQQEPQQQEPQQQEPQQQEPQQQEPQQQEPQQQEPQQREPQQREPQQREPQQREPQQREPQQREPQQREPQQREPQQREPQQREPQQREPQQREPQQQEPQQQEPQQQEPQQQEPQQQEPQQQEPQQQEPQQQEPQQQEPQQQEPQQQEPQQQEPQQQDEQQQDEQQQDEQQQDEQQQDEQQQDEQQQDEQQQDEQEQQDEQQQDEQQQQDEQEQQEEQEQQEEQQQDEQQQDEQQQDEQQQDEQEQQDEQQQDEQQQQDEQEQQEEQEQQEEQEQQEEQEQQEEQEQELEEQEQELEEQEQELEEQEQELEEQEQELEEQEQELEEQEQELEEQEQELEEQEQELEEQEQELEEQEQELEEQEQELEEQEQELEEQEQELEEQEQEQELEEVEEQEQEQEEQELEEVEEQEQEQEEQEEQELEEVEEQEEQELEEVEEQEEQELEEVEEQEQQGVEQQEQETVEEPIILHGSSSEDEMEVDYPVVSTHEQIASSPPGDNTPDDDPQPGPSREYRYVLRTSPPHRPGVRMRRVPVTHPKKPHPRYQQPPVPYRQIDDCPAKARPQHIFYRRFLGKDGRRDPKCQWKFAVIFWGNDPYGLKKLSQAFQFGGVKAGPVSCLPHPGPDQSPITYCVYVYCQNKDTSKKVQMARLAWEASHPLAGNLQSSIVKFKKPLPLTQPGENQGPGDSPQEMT
HKDC1 inh = blocks human hexokinase HKDC1 activity | actives 0.16% (n = 340,000) | Q2TB90 | inhibition, % at 20 µM | recombinant HKDC1, G6PDH/diaphorase resazurin coupled fluorescence;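 active means inhibition above about 35% when tested at 20 µM, limit read from the data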
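Material: recombinant HKDC1 hexokinase; Amount: HKDC1 at 5 µg/mL; Medium: Tris pH 8.0 buffer with MgCl2, Tween-20, BSA, BME; Schedule: 90 min reaction incubation at room temperature, dark; Technique: coupled resazurin fluorescence, excitation 525 nm, emission 613 nm.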
AI-2 QS mod = modulators of Vibrio harveyi AI-2 quorum sensing system | actives 0.4% (n = 300,000) | Vibrio harveyi JMH597 AI-2 luminescence/OD600 ratio, 9 h; active compounds read low; strain lacks LuxN and CqsS sensors; 0 = neutral-control median | activity change, % at 7.5 µM | AID 2094; in the data active means activity change below about -75%, passing the limit was not always enough;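 further: luminescence divided by OD600 gain over 9 h not by final OD600 alone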
HDAC3 inh = blocks human histone deacetylase 3; AID 2718; recombinant HDAC3, fluorogenic peptide/trypsin coupled, fluorescence; actives 0.15% (n = 320,000); O15379; inhibition, % at 8.3 µM; in the data active means inhibition above about 26%, passing the limit was not always enough
ATG4B inhibitor = blocks human ATG4B protease cleavage of LC3 substrate; Q9Y4P1; ATG4B cleavage of LC3-PLA2, NBD-HPC fluorescence, 1 h; inhibition, % at 8.33 µM; actives 0.51% (n = 340,000); AID 504462; in the data active means inhibition above about 40%
Of the large screens only hits and unclear results are named; the others gave an inactive call.

Cc1noc(C)c1CSc1nnnn1-c1ccc(Cl)cc1	none
Cc1nn(-c2ccccc2)c(N)c1N=O	none
O=S(=O)(NC(=S)NC1CCCCC1)c1ccccc1	LANA-H2A inh 10
Cc1cc(C(=O)N2CCC(Cc3ccccc3)CC2)no1	none
O=C(NCC1CCCO1)c1cc2cc(F)ccc2[nH]1 (stereo not given)	none
Cc1cccc(NC(=O)c2ccc([N+](=O)[O-])cc2Cl)n1	none
CC1(C2CC2)NC(=O)N(CC(=O)Nc2ccc(SC(F)F)cc2)C1=O (stereo not given)	none (no result: AI-2 QS mod)
Cc1ccc(CN2C(=O)CCC2C(=O)NCc2cccnc2)cc1 (stereo not given)	LANA-H2A inh 18
CC(C)NC(=O)c1ccc(NC(=O)CC2SC(N3CCCC3)=NC2=O)cc1 (stereo not given)	LANA-H2A inh active (no result: AI-2 QS mod)
O=C(Cn1cc(C(F)(F)F)ccc1=O)Nc1cccc(S(=O)(=O)N2CCOCC2)c1	LANA-H2A inh 22
COc1ccc(S(=O)(=O)N2CCN(C(=S)NC3CCCCC3)CC2)cc1	none
CCCCCCn1nc(C(=O)N(CCOC)c2c(N)n(CCCC)c(=O)[nH]c2=O)c2ccccc2c1=O	LANA-H2A inh 18
CCc1ccc(C(C)NC(=O)c2ccncc2)cc1 (stereo not given)	LANA-H2A inh 23
O=C(CNC(=O)C(c1ccccc1)c1ccccc1)N/N=C\c1cccc(O)c1	LANA-H2A inh 94
Cn1nc(-c2ccccc2)c2nc3ccccc3nc21	LANA-H2A inh 95
COC(=O)c1ccc(OC(=O)c2cccs2)cc1	HDAC3 inh 63
Cc1ccnc(NC(=O)c2ccc(OCC3CCCO3)cc2)c1 (stereo not given)	none
O=C(O)CCN1C(=O)/C(=C\c2ccc(-c3nc4ccccc4s3)o2)SC1=S	HDAC3 inh inconclusive
Cc1ncc(CN2CCC(CO)(CCc3ccccc3)CC2)s1	LANA-H2A inh 16
CCN(CC)S(=O)(=O)c1ccc(C(=O)OCCN2C(=O)c3cccc4c(N5CCOCC5)ccc(c34)C2=O)cc1	LANA-H2A inh 27
COc1cc(C=C2C(=O)OC(C)(C)OC2=O)cc(Cl)c1OCC(=O)Nc1ccccc1	none
O=C(Oc1ccccc1/C=C\C(=O)c1cc2ccccc2o1)c1cccc(F)c1	LANA-H2A inh 17
COc1cccc(N2C(=O)CN(Cc3cc(OC)c(OC)c(OC)c3)C2=S)c1	none
Cc1nc(N[C@@H](Cc2c[nH]c3ccccc23)C(=O)O)c2oc3ccccc3c2n1	LANA-H2A inh 18
CCc1ccccc1NC(=O)CSc1nnc(C2CC2)n1CC1CCCO1 (stereo not given)	LANA-H2A inh 19
Fc1ccc(Oc2nc(-c3ccccc3)nnc2C(F)(F)F)cc1	LANA-H2A inh 10
O=C(CSc1ccc2nnc(CCNC(=O)c3ccccc3)n2n1)Nc1ccc(F)cc1F	none
CC1=NNC(=O)/C1=C\c1cn(-c2ccccc2)nc1-c1cccs1	Bfl-1 A1 inh 16
O=C(NOCc1ccccc1)c1coc(-c2ccccc2)n1	none (no result: Bfl-1 A1 inh, LANA-H2A inh, AI-2 QS mod, HDAC3 inh)
COc1cccc(CNC(=O)c2ccc(NC(=O)CC3SC(N4CCCC4)=NC3=O)cc2)c1 (stereo not given)	LANA-H2A inh 39 (no result: AI-2 QS mod)
CCC1CCCCN1C(=O)COc1ccc2c3c(c(=O)oc2c1)CCC3 (stereo not given)	LANA-H2A inh 32 (no result: AI-2 QS mod)
COc1ccc(NC(=O)[C@@H]2[C@@H]3C(=O)N(C4CCCCC4)C(=O)[C@@H]3C3c4ccccc4C=CN32)cc1 (stereo not given in full)	LANA-H2A inh 17
Fc1ccccc1N1CCN(C(c2ccccn2)c2nnnn2C2CCCCC2)CC1 (stereo not given)	LANA-H2A inh 12
COc1ccc(N2CSC3=C(C#N)C(c4cc(OC)ccc4OC)CC(=O)N3C2)c(OC)c1 (stereo not given)	HDAC3 inh 42
CNC(=O)c1ccc(NC(=O)CC2SC(N3CCCC3)=NC2=O)cc1 (stereo not given)	LANA-H2A inh 50 (no result: AI-2 QS mod)
O=S(=O)(c1ccc(SCc2ccc(Br)cc2)nc1)N1CCCCC1	none (no result: Bfl-1 A1 inh, LANA-H2A inh, AI-2 QS mod, HDAC3 inh)
COc1ccc(N2CCN(C(=O)c3[nH]c4ccc(OC)cc4c3C)CC2)cc1	none
O=C(/C=C/c1ccccc1)Nc1cccc(C(=O)NC2CC2)c1	none (no result: Bfl-1 A1 inh, LANA-H2A inh, AI-2 QS mod, HDAC3 inh)
N/C(CSc1ncccc1C(F)(F)F)=N\O	none
COc1ccc(-c2oc3ccc(-c4cc(OC)c(OC)c(OC)c4)cc3c2C#Cc2ccsc2)cc1	none
O=C1CCc2cc(OCCCCc3nnnn3C3CCCCC3)ccc2N1	LANA-H2A inh 33
CN1CC(=O)N(CC(=O)Nc2ccc(SC(F)F)cc2)C1=O	AI-2 QS mod -86
COc1ccc(-c2nc(SCC(=O)Nc3cccc(S(N)(=O)=O)c3)n[nH]2)cc1	none (no result: Bfl-1 A1 inh, LANA-H2A inh, AI-2 QS mod, HDAC3 inh)
COc1ccc(C(C)(C)C)cc1NC(=O)CCc1c(C)noc1C	LANA-H2A inh 30 (no result: AI-2 QS mod)
Cn1c(=O)[nH]c(=O)c2c1nc(N1CCNCC1)n2Cc1cccc2ccccc12	LANA-H2A inh 18
CCC(C)NS(=O)(=O)c1ccc(NC(=O)CNCc2cccs2)cc1 (stereo not given)	none (no result: Bfl-1 A1 inh, LANA-H2A inh, AI-2 QS mod, HDAC3 inh)
COC(=O)c1ccc(OC(=O)c2ccco2)cc1	HDAC3 inh 56
Cc1cccc(Nc2nnc(SCC(O)=C(C#N)c3nc4ccccc4[nH]3)s2)c1	none (no result: Bfl-1 A1 inh, LANA-H2A inh, AI-2 QS mod, HDAC3 inh)
COc1cc(OC)c(N(C)C(=O)c2cn(C)c(=O)c3cc(OC)c(OC)cc23)cc1Cl	HDAC3 inh 54
Cc1ccc(NC(=O)CN(C)C(=O)CSc2nnc(C(F)(F)F)n2C)cc1	none (no result: LANA-H2A inh, HDAC3 inh)
O=C(O)[C@@H]1CCCN1C(=O)COc1ccc2c3c(c(=O)oc2c1)CCC3	none
CSc1nc(=S)c2[nH]c(=S)[nH]c2[nH]1	HDAC3 inh 36
O=C(NCC1OCCc2ccccc21)c1cc(COc2ccc(F)cc2Cl)on1 (stereo not given)	none
CCC1(c2ccccc2)NC(=O)N(CC(=O)NCc2ccc(OC)cc2)C1=O (stereo not given)	AI-2 QS mod -80
Cc1ccc(C(=O)Oc2oc(-c3ccco3)nc2C=Nc2ccc(Cl)cc2)cc1	HDAC3 inh inconclusive
O=C(Nc1cccc2ccccc12)NC1CCCCC1O (stereo not given)	none

Assay outcomes deposited in PubChem BioAssay by several laboratories.
